From ChEMBL document CHEMBL4706489, “Hydrogen sulfide releasing oridonin derivatives induce apoptosis through extrinsic and intrinsic pathways” (Eur J Med Chem, 2020)

Key:
HepG2 [1] = test: Induction of apoptosis in human HepG2 cells assessed as late apoptotic cells at 1 uM after 48 hrs by annexin V FITC and propidium iodide staining based flow cytometric analysis (reference value: 3.17%); type: functional
L02 = test: Cytotoxicity against human L02 cells assessed as cell viability after 72 hrs by MTT assay; settings: L02, 72 h
K562 [2] = test: Induction of apoptosis in human K562 cells assessed as nuclear fragmentation after 24 to 48 hrs by Hoechst 33258 staining based fluorescence microscopic method; type: functional, cell-based; settings: dose 1-4 µM, time 24-48 hrs
How it was run: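 K562 cells were exposed to 1.0, 2.0 or 4.0 test agent, with DMSO as vehicle control, for 24 h and 48 h. They were harvested, washed twice in PBS and stained with Hoechst 33258 (0.5 mg/mL in PBS) for 30 min in darkness. Slides were viewed by fluorescence microscopy with a DAPI filter. Three random fields of about 200 nuclei per sample were scored as % apoptotic nuclei. Three independent experiments.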

K562 [3] = test: Induction of cell cycle arrest in human K562 cells assessed as accumulation at G1 phase at 1 uM after 48 hrs by propidium iodide staining based flow cytometric analysis (reference value: 43.24 to 43.37%); type: functional
K562 [4] = test: Antiproliferative activity against human K562 cells assessed as reduction in cell viability after 72 hrs by MTT assay; settings: K562, 72 h
HepG2 [5] = test: Induction of cell cycle arrest in human HepG2 cells assessed as accumulation at G2 phase at 2 uM after 48 hrs by propidium iodide staining based flow cytometric analysis (reference value: 16.48 to 16.97%); type: functional
K562 [6] = test: Induction of apoptosis in human K562 cells assessed as viable cells at 0.5 uM after 48 hrs by annexin V FITC and propidium iodide staining based flow cytometric analysis (reference value: 96.76%); type: functional; settings: read-out: Activity
K562 [7] = test: Induction of apoptosis in human K562 cells assessed as late apoptotic cells at 2 uM after 48 hrs by annexin V FITC and propidium iodide staining based flow cytometric analysis (reference value: 0.42%); type: functional
K562 [8] = test: Induction of apoptosis in human K562 cells assessed as early apoptotic cells at 2 uM after 48 hrs by annexin V FITC and propidium iodide staining based flow cytometric analysis (reference value: 2.13%); type: functional
HepG2 [9] = test: Induction of cell cycle arrest in human HepG2 cells assessed as accumulation at S phase at 2 uM after 48 hrs by propidium iodide staining based flow cytometric analysis (reference value: 33.22 to 33.58%); type: functional

Question: How did the Activity (HepG2 [1]) turn out when C=C1C(=O)[C@]23[C@H](OC(=O)CCC(=O)OCCCCCCOc4ccc(-c5cc(=S)ss5)cc4)[C@H]1CC[C@H]2[C@@]12CO[C@@]3(O)[C@@H](O)[C@@H]1C(C)(C)CC[C@@H]2OC(C)=O was run?
Answer: Its Activity is 12.72%.

Question: What about the IC50 (L02) of the same molecule?
Answer: Its IC50 is 17.6 µM.

Question: And the Activity (K562 [2])?
Answer: The Activity was “Dose-dependent effect”.

Question: What about the Activity (K562 [3]) of the same molecule?
Answer: The Activity was 34.14%.

Question: What about the IC50 (K562 [4]) of the same molecule?
Answer: Its IC50 is 0.95 µM.

Question: What about the Activity (HepG2 [5]) of the same molecule?
Answer: Its Activity is 6.6%.

Question: And the viability at 0.5 µM (K562 [6])?
Answer: The viability at 0.5 µM was 87%.

Question: And the Activity (K562 [7])?
Answer: Its Activity is 27.29%.

Question: And the Activity (K562 [8])?
Answer: Its Activity is 23.75%.

Question: And the Activity (HepG2 [9])?
Answer: Its Activity is 28.3%.
